Experimental data gathered from unrelated publications.
Protocols differ between the studies behind these lines.
Target: Serine/threonine-protein kinase BRSK2 (BRSK2, Homo sapiens, UniProt Q8IWQ3)
Residues used in one study (Q8IWQ3 1-736): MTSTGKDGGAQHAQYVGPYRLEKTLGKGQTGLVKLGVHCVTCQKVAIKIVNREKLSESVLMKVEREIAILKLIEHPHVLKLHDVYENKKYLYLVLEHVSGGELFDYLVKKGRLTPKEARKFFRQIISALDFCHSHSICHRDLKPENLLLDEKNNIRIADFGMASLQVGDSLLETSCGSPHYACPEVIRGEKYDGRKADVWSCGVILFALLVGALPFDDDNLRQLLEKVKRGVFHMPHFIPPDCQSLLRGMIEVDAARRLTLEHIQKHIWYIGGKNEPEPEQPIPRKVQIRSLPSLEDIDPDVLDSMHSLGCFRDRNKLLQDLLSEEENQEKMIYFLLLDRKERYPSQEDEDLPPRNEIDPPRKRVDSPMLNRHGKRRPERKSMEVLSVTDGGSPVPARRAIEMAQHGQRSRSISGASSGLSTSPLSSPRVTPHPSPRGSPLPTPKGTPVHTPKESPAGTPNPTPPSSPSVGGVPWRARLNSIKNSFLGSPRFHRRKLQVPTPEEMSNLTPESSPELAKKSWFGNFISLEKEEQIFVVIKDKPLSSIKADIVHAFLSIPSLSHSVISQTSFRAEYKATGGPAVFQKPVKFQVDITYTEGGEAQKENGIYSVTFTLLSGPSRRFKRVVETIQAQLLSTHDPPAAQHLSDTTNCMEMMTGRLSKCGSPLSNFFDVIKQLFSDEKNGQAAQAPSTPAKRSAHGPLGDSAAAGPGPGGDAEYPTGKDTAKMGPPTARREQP

| SMILES | effect on | mode | technique | concentration | measurement | result |
| --- | --- | --- | --- | --- | --- | --- |
| CS(=O)(=O)N1CCCC(NC(=O)[C@H](CCC2CCCCC2)NC(=O)c2ccc(CNC(=O)c3cnc4ccccn34)cc2)C1 (stereo partly shown) | cell-free assay |  | competition with immobilised ligand | 0.1 µM | remaining binding | 100% |
| CN1CC(Oc2cnc(C#N)cc2-c2ccn3nc(NC(=O)C4CC4)cc3c2)C1 | enzyme activity | inhibitor |  | 1 µM | inhibition | 16% |
| CN(C)C(=O)Cn1cc(-c2nc([C@@](C)(c3ccc(-c4cnc(N)nc4)cc3)C3CC3)no2)cn1 | cell-free assay |  | competition with immobilised ligand | 1 µM | remaining binding | 100% |
| Oc1ccc(-c2nc(-c3ccncc3)c(-c3ccc(F)cc3)[nH]2)cc1 | cell-free assay |  |  | 0.5 µM | remaining signal | 101% |
| O=C(Nc1cnn(-c2csc(C(=O)NC3COC3)c2)c1)Nc1c(F)cccc1Cl | enzyme activity | inhibitor |  | 5 µM | remaining activity | 100% |
| CCCOc1ccc(OC)c(F)c1C(=O)c1ccc(C(=O)N[C@@H]2CNC[C@H]2NC(=O)c2ccc3[nH]ncc3c2)cc1 | enzyme activity | inhibitor |  | 10 µM | remaining activity | 33% |
| COc1ccc(COc2ccc(Cc3cnc(N)nc3N)cc2OC)cc1 | cell-free assay |  |  | 0.5 µM | remaining signal | 96.8% |
| Nc1nc(Nc2ccccc2)sc1C(=O)c1c(F)cccc1F | enzyme activity | inhibitor |  | 10 µM | remaining activity | 55% |
| Cc1cc(NC(=O)c2cccc(S(F)(F)(F)(F)F)c2)cc(-n2ccn3nc(-c4cccnc4)cc23)c1 | cell-free assay |  | competition with immobilised ligand | 1 µM | remaining binding | 100% |
| O=C1Nc2ccc(Cl)cc2C1=Cc1cc(Cl)c(O)c(Cl)c1 | cell-free assay |  |  | 0.5 µM | remaining signal | 77.2% |
| Cc1ccc(NC(=O)c2ccc(C)c(C(F)(F)F)c2)cc1C#Cc1nn(C2CCC(O)CC2)c2ncnc(N)c12 (stereo not shown) | cell-free assay |  |  | 10 µM | remaining signal | 93% |
| COc1cc(Nc2cnc(C#N)c(O[C@H](C)CN(C)C)n2)ncc1-c1cnn(C)c1 | enzyme activity | inhibitor | radiometric | 1 µM | remaining activity | 23% |
| CNc1cccc2cc(C(=O)Nc3ccc(C(=O)O)cc3)c(=O)[nH]c12 | enzyme activity | inhibitor |  | 10 µM | inhibition | 7.8% |
| Cc1cnc(NC2CCOCC2)nc1-n1cnc(C(=O)NC(CN)c2cc(F)cc(Cl)c2)c1 (stereo not shown) | enzyme activity | inhibitor | radiometric | 1 µM | remaining activity | 42% |
| COc1cc(/C=C/C(=O)CC(=O)/C=C/c2ccc(O)c(OC)c2)ccc1O | enzyme activity | inhibitor |  | 1 µM | activity vs control | 88% |
| Cn1c(=O)n(-c2ccc(C(C)(C)C#N)cc2)c2c3cc(-c4cnc5ccccc5c4)ccc3ncc21 | enzyme activity | inhibitor |  | 10 µM | remaining activity | 89% |
| Cc1ccc(Nc2nccc(N(C)c3ccc4c(C)n(C)nc4c3)n2)cc1S(N)(=O)=O | enzyme activity | inhibitor |  | 10 µM | inhibition | -11% |
| CS(=O)(=O)NCC[C@H](NC(=O)c1cncc2c1cnn2-c1ccc(F)cc1)c1ccnc(S(C)(=O)=O)c1 | cell-free assay |  | competition with immobilised ligand | 1 µM | remaining binding | 77% |
| CC(C)(O)[C@H]1CC[C@H](Nc2ccc3ncc(-c4cccc(C(F)(F)F)c4)n3n2)CC1 | enzyme activity | inhibitor |  | 1 µM | remaining activity | 94.4% |
| CN([C@@H]1CCc2c(CC(=O)O)c3ccccc3n2C1)S(=O)(=O)c1ccc(F)cc1 | cell-free assay |  | competition with immobilised ligand | 1 µM | remaining binding | 100% |
| Cc1cc(NC(=O)c2cccc3cc(-c4cccc5[nH]nc(N)c45)ccc23)ccc1F | enzyme activity | inhibitor |  | 0.1 µM | activity vs control | 100% |
| CC(C)(C)c1nc(-c2cccc(NS(=O)(=O)c3c(F)cccc3F)c2F)c(-c2ccnc(N)n2)s1 | enzyme activity | inhibitor | radiometric | 1 µM | remaining activity | 50% |
| CN(C)C(=O)Cn1cc(-c2nc(C3(c4ccc(-c5cnc(N)nc5)cc4)CC3)no2)cn1 | cell-free assay |  | competition with immobilised ligand | 1 µM | remaining binding | 77% |
| Nc1nc(Nc2ccc(S(N)(=O)=O)cc2)nn1C(=O)c1c(F)cccc1F | cell-free assay |  |  | 0.5 µM | remaining signal | 49% |
| Cn1nc(C(=O)NCc2ccc(C(=O)O)cc2)cc1-c1ccc2[nH]ccc2c1 | cell-free assay |  | competition with immobilised ligand | 0.1 µM | remaining binding | 100% |
| FC(F)(F)Oc1cccc(-c2cnc3ccc(-c4ccncc4)nn23)c1 | enzyme activity | inhibitor | radiometric | 5 µM | activity vs control | 99% |
| CC(=O)c1c(NS(C)(=O)=O)c2cc(-c3ccc(Cl)cc3)c(-c3ccc(Cl)cc3Cl)nc2n(C)c1=O | cell-free assay |  | competition with immobilised ligand | 1 µM | remaining binding | 90% |
| CC/C(=N\NC(=O)NCc1cccc(O)c1)c1ccc(O)c(C)c1O | enzyme activity | inhibitor |  | 0.1 µM | inhibition | 3.7% |
